Results from different studies.
SLC6A3: Sodium-dependent dopamine transporter (SLC6A3, Homo sapiens, UniProt Q01959)
PDE10A: cAMP and cAMP-inhibited cGMP 3',5'-cyclic phosphodiesterase 10A (PDE10A, Homo sapiens, UniProt Q9Y233)

CCOC(=O)[C@@]12C[C@@H]1[C@@H](n1ccc3c(NCCCCCCCc4ccccc4)nc(C#Cc4ccccc4)nc31)[C@H](O)[C@@H]2O
inhibition (SLC6A3; ligand displacement, radioligand; 10 µM): 25%

COc1ccc2nccc(Cc3cccc(-c4cnn(C5COC5)c4)c3)c2c1
inhibition (PDE10A; enzyme activity, inhibitor, FP; 0.1 µM): 3%

NC/C(=C\F)COc1cccc(Cn2c(=S)[nH]c(=O)c3[nH]cnc32)c1
inhibition (Sodium- and chloride-dependent GABA transporter 1 (Slc6a1, Rattus norvegicus, UniProt P23978); ligand displacement, radioligand; 10 µM): < 50%

C#Cc1cc(-c2cc(Nc3nc(N[C@@H](C)c4ccc(F)cn4)ncc3Cl)n[nH]2)ccc1C=O
inhibition (Mitogen-activated protein kinase 15 (MAPK15, Homo sapiens, UniProt Q8TD08); enzyme activity, inhibitor; 0.2 µM): 11.5%

CCOC(=O)[C@@]12C[C@@H]1[C@@H](n1cnc3c(NCCCCCc4ccccc4)nc(C#Cc4ccccc4)nc31)[C@H](O)[C@@H]2O
inhibition (SLC6A3; transporter uptake, inhibitor, radiometric; HEK293; 10 µM): 9%

COc1ccc2c(Cc3ccc(OC)c(OC)c3)ncnc2c1
inhibition (PDE10A; enzyme activity, inhibitor, FP; 0.1 µM): 22%

Cc1cc(O)c(-c2ccc([C@@H](C)CN(C)C)cc2)c2c1[nH]c(=O)c1sccc12
inhibition (Serine/threonine-protein kinase D1 (PRKD1, Homo sapiens, UniProt Q15139); enzyme activity, inhibitor; 0.1 µM): -0.107%

c1ccc(-c2cccc(Cc3ncnc4ccccc34)c2)cc1
inhibition (PDE10A; enzyme activity, inhibitor, FP; 0.1 µM): 0%

N#CC[C@@]12C[C@@H]1[C@@H](n1cnc3c(NCc4cccc(Cl)c4)nc(C#Cc4ccc(Cl)s4)nc31)[C@H](O)[C@@H]2O
inhibition (SLC6A3; ligand displacement, radioligand; 10 µM): 89%
